Active and inactive are the calls of the source. The rule behind the calls is not given here.
Key:
COLO-829 = assay: Cytotoxicity against human COLO-829 cells assessed as cell viability incubated for 48 hrs by MTT assay; format: functional, cell-based; conditions: COLO-829, 48 h
Summary of the method: (§1)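 Cells seeded at 5000/well, held 24 h at 37 °C, 5% CO2, then exposed 48 h to 100, 50, 25, 12.5, 6.3 or 3.1 μM, with an untreated control. Then 0.5 mg mL⁻¹ MTT in FBS-free DMEM for 4 h at 37 °C, formazan dissolved in DMSO and read at 570 nm. IC50 is the mean ± SD of at least three independent experiments; 5-FU served as positive control.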

HepG2 = assay: Cytotoxicity against human HepG2 cells assessed as cell viability incubated for 48 hrs by MTT assay; format: functional, cell-based; conditions: HepG2, 48 h; summary of the method: as §1
HeLa [1] = assay: Cytotoxicity against human HeLa cells assessed as cell viability incubated for 48 hrs by MTT assay; format: functional, cell-based
Summary of the method: (§2)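 5000 cells/well preincubated 24 h at 37 °C, 5% CO₂, then exposed to 3.1–100 μM for 48 h; untreated control, 5-FU positive control. MTT at 0.5 mg/mL in FBS-free DMEM for 4 h, formazan dissolved in DMSO, absorbance read at 570 nm. IC50 taken as half-maximal inhibitory concentration; mean ± SD of at least three independent experiments.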

[2] = Cytotoxicity against human HaCaT cells assessed as cell viability incubated for 48 hrs by MTT assay; format: toxicity, cell-based; summary of the method: as §1
A549 = assay: Cytotoxicity against human A549 cells assessed as cell viability incubated for 48 hrs by MTT assay; format: functional, cell-based; conditions: A549, 48 h; summary of the method: as §1
Mitochondrial membrane [3] = assay: Induction of mitochondrial membrane potential depolarization in human HeLa cells assessed as decrease in red to green fluorescence intensity ratio at 3.7 to 14.5 uM incubated for 48 hrs by JC-1 staining based flow cytometric analysis; conditions: dose 3.7-14.5 µM
Summary of the method: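 HeLa cells attached overnight, then treated at 0, 3.7, 7.3 or 14.5 μM for 48 h and stained with JC-1. Red (590 nm) and green (527–529 nm) fluorescence measured by flow cytometry. Red/green ratio expressed as percent of untreated cells; one-way ANOVA, at least triplicate.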

Mitochondrial membrane [4] = assay: Induction of mitochondrial membrane potential depolarization in human HeLa cells assessed as red fluorescence intensity at 14.5 uM incubated for 48 hrs by JC-1 staining based flow cytometric analysis (reference value: 95.8); format: cell membranes
Summary of the method: (§3)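 HeLa cells grown in 10 cm dishes and left to attach overnight, then treated 48 h at 0, 3.7, 7.3 or 14.5 μM. Stained with JC-1 per kit instructions. Red (J-aggregate, 590 nm) and green (monomer, 527–529 nm) fluorescence read by flow cytometry. Red/green ratio expressed as % of untreated cells. At least triplicate; one-way ANOVA.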

HeLa [5] = assay: Antiproliferative activity against human HeLa cells assessed as inhibition of colony formation at 12 uM incubated for 14 days by crystal violet staining based analysis; format: functional, cell-based; conditions: time 14.0 day
Summary of the method: (§4)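 1000 HeLa cells per 3.5 cm dish, treated after attachment with 0, 1.5, 3, 6 or 12 μM for 14 days, medium refreshed every 2 days. Cells were fixed in 100% methanol for 30 min and stained with 0.1% crystal violet for 30 min. Colonies were imaged and counted, normalised to control wells. At least triplicate.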

HeLa [6] = assay: Induction of apoptosis in human HeLa cells assessed as early apoptotic cells at 7.3 uM incubated for 48 hrs by Annexin V-FITC/PI staining based flow cytometry analysis (reference value: 2.56%); format: functional
HeLa [7] = assay: Induction of apoptosis in human HeLa cells assessed as late apoptotic cells at 3.7 uM incubated for 48 hrs by Annexin V-FITC/PI staining based flow cytometry analysis (reference value: 6.10 %); format: functional
HeLa [8] = assay: Induction of apoptosis in human HeLa cells assessed as necrotic cells at 7.3 uM incubated for 48 hrs by Annexin V-FITC/PI staining based flow cytometry analysis (reference value: 0.12%); format: functional
HeLa [9] = assay: Induction of apoptosis in human HeLa cells assessed as necrotic cells at 14.5 uM incubated for 48 hrs by Annexin V-FITC/PI staining based flow cytometry analysis (reference value: 0.12%); format: functional
Mitochondrial membrane [10] = assay: Induction of mitochondrial membrane potential depolarization in human HeLa cells assessed as red fluorescence intensity at 7.3 uM incubated for 48 hrs by JC-1 staining based flow cytometric analysis (reference value: 95.8); format: cell membranes; summary of the method: as §3
HeLa [11] = assay: Antiproliferative activity against human HeLa cells assessed as inhibition of colony formation at 1.5 to 12 uM incubated for 14 days by crystal violet staining based analysis; format: functional, cell-based; conditions: dose 1.5-12 µM, time 14.0 day; summary of the method: as §4
HeLa [12] = assay: Induction of ROS production in human HeLa cells incubated for 48 hrs by H2DCFDA dye-based flow cytometry analysis; format: functional, cell-based; conditions: dose 3.7-14.5 µM
Summary of the method: (§5)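 HeLa cells exposed to 0, 3.7, 7.3 or 14.5 μM for 48 h, trypsinised, washed in PBS, then loaded with H₂DCFDA (final 10 μM) at 37 °C for 30 min in the dark. DCF fluorescence (ex 498/em 522 nm) read by flow cytometry and expressed as percent of untreated cells. At least triplicate.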

Mitochondrial membrane [13] = assay: Induction of mitochondrial membrane potential depolarization in human HeLa cells assessed as green fluorescence intensity at 3.7 uM incubated for 48 hrs by JC-1 staining based flow cytometric analysis (reference value: 3.28); format: cell membranes; summary of the method: as §3
[14] = Selectivity index, ratio of IC50 for cytotoxicity against human HaCaT cells assessed as cell viability to IC50 for cytotoxicity against human HeLa cells assessed as cell viability; format: toxicity, cell-based; conditions: HaCaT cells versus HeLa cells, read-out: Ratio IC50
Summary of the method: (§6)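 Selectivity index is IC50 in non-cancer HaCaT keratinocytes divided by IC50 in the cancer line. Both IC50 values came from MTT viability after 48 h exposure (5000 cells/well, 3.1–100 μM, absorbance at 570 nm), each a mean of at least three independent experiments.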

A-375 = assay: Cytotoxicity against human A-375 cells assessed as cell viability incubated for 48 hrs by MTT assay; format: functional, cell-based; conditions: A-375, 48 h; summary of the method: as §2
HeLa [15] = assay: Anti-migration activity in human HeLa cells assessed as increase in wound width at 14.5 uM incubated 24 hrs by wound-healing assay (reference value: 61%); format: functional
HeLa [16] = assay: Induction of ROS production in human HeLa cells at 14.5 uM incubated for 48 hrs by H2DCFDA dye-based flow cytometry analysis; format: functional; summary of the method: as §5
HeLa [17] = assay: Induction of ROS production in human HeLa cells at 3.7 uM incubated for 48 hrs by H2DCFDA dye-based flow cytometry analysis; format: functional; summary of the method: as §5
[18] = Selectivity index, ratio of IC50 for cytotoxicity against human HaCaT cells assessed as cell viability to IC50 for cytotoxicity against human A549 cells assessed as cell viability; format: toxicity, cell-based; conditions: HaCaT cells versus A549 cells; summary of the method: as §6
HeLa [19] = assay: Induction of apoptosis in human HeLa cells assessed as necrotic cells at 3.7 uM incubated for 48 hrs by Annexin V-FITC/PI staining based flow cytometry analysis (reference value: 0.12%); format: functional
HeLa [20] = assay: Induction of apoptosis in human HeLa cells assessed as viable cells at 14.5 uM incubated for 48 hrs by Annexin V-FITC/PI staining based flow cytometry analysis (reference value: 91.2%); format: functional; conditions: read-out: Activity
HeLa [21] = assay: Induction of ROS production in human HeLa cells at 7.3 uM incubated for 48 hrs by H2DCFDA dye-based flow cytometry analysis; format: functional; summary of the method: as §5
HeLa [22] = assay: Induction of apoptosis in human HeLa cells assessed as early apoptotic cells at 3.7 uM incubated for 48 hrs by Annexin V-FITC/PI staining based flow cytometry analysis (reference value: 2.56%); format: functional
Mitochondrial membrane [23] = assay: Induction of mitochondrial membrane potential depolarization in human HeLa cells assessed as green fluorescence intensity at 14.5 uM incubated for 48 hrs by JC-1 staining based flow cytometric analysis (reference value: 3.28); format: cell membranes; summary of the method: as §3
HeLa [24] = assay: Induction of apoptosis in human HeLa cells assessed as late apoptotic cells at 7.3 uM incubated for 48 hrs by Annexin V-FITC/PI staining based flow cytometry analysis (reference value: 6.10 %); format: functional
HeLa [25] = assay: Induction of apoptosis in human HeLa cells assessed as viable cells at 3.7 uM incubated for 48 hrs by Annexin V-FITC/PI staining based flow cytometry analysis (reference value: 91.2%); format: functional; conditions: read-out: Activity
HeLa [26] = assay: Induction of apoptosis in human HeLa cells assessed as late apoptotic cells at 14.5 uM incubated for 48 hrs by Annexin V-FITC/PI staining based flow cytometry analysis (reference value: 6.10 %); format: functional
HeLa [27] = assay: Anti-migration activity in human HeLa cells assessed as inhibition of cell migration at 14.5 uM incubated 24 hrs by wound-healing assay; format: functional; parameters: scale not given: the % may be the effect or the level left
HeLa [28] = assay: Induction of apoptosis in human HeLa cells assessed as early apoptotic cells at 14.5 uM incubated for 48 hrs by Annexin V-FITC/PI staining based flow cytometry analysis (reference value: 2.56%); format: functional
HeLa [29] = assay: Induction of apoptosis in human HeLa cells assessed as viable cells at 7.3 uM incubated for 48 hrs by Annexin V-FITC/PI staining based flow cytometry analysis (reference value: 91.2%); format: functional; conditions: read-out: Activity
HeLa [30] = assay: Induction of apoptosis in human HeLa cells assessed as necrotic cells incubated for 48 hrs by Annexin V-FITC/PI staining based flow cytometry analysis; format: functional, cell-based; conditions: dose 3.7-14.5 µM
Mitochondrial membrane [31] = assay: Induction of mitochondrial membrane potential depolarization in human HeLa cells assessed as green fluorescence intensity at 7.3 uM incubated for 48 hrs by JC-1 staining based flow cytometric analysis (reference value: 3.28; format: cell membranes; summary of the method: as §3
Mitochondrial membrane [32] = assay: Induction of mitochondrial membrane potential depolarization in human HeLa cells assessed as red fluorescence intensity at 3.7 uM incubated for 48 hrs by JC-1 staining based flow cytometric analysis (reference value: 95.8); format: cell membranes; summary of the method: as §3
[33] = Selectivity index, ratio of IC50 for cytotoxicity against human HaCaT cells assessed as cell viability to IC50 for cytotoxicity against human HepG2 cells assessed as cell viability; format: toxicity, cell-based; conditions: HaCaT cells versus HepG2 cells; summary of the method: as §6

Structure (SMILES): O=c1[nH]cc(F)c(=O)[nH]1 [FLUOROURACIL]
- IC50 (COLO-829): 48.7 µM
- IC50 (HepG2): 16.6 µM
- IC50 (HeLa [1]): 14.5 µM
- IC50 at 48 h [2]: 30 µM
- IC50 (A549): 72.6 µM

Structure (SMILES): CN(C)CCNCCc1ccc2c(Cl)cc(Cl)c(N)c2n1.Cl.Cl.Cl
- Activity (Mitochondrial membrane [3]): Active
- Flu intensity (Mitochondrial membrane [4]): 61.8
- Activity (HeLa [5]): Active
- Activity (HeLa [6]): 6.06%
- Activity (HeLa [7]): 6.48%
- Activity (HeLa [8]): 0.1%
- Activity (HeLa [9]): 0.15%
- Flu intensity (Mitochondrial membrane [10]): 91.2
- Activity (HeLa [11]): Active
- Activity (HeLa [12]): Dose-dependent-effect
- Flu intensity (Mitochondrial membrane [13]): 5.51
- selectivity ratio [14]: 2.8
- IC50 (A-375): 38.1 µM
- IC50 (COLO-829): 40.2 µM
- Activity (HeLa [15]): 74%
- IC50 (HepG2): 16.6 µM
- Activity (HeLa [16]): 150%
- Activity (HeLa [17]): 125%
- IC50 (HeLa [1]): 14.5 µM
- Activity (HeLa [1]; dose <= 100.0 µM): Dose-dependent-effect
- selectivity ratio [18]: 2.5
- Activity (HeLa [19]): 0.33%
- viability at 14.5 µM (HeLa [20]): 49.3%
- Activity (HeLa [21]): 138%
- Activity (HeLa [22]): 2.56%
- Flu intensity (Mitochondrial membrane [23]): 37.3
- Activity (HeLa [24]): 8.49%
- viability at 3.7 µM (HeLa [25]): 90.6%
- IC50 at 48 h [2]: 41.1 µM
- Activity (HeLa [26]): 28.9%
- IC50 (A549): 16.2 µM
- Activity (HeLa [27]): 33%
- Activity (HeLa [28]): 21.6%
- viability at 7.3 µM (HeLa [29]): 85.3%
- Activity (HeLa [30]): Dose-dependent-effect
- Flu intensity (Mitochondrial membrane [31]): 8.25
- Flu intensity (Mitochondrial membrane [32]): 93.9
- selectivity ratio [33]: 2.5

From ChEMBL document CHEMBL6083225, “Copper selective 8-aminoquinoline based tetradentate chelators as anticancer agents” (RSC Med Chem, 2024)
